Assay results: the EternaBench riboswitch data

Tested on: MS2 coat protein
Test: apparent Kd, MS2 coat protein; higher = weaker binding; RNA-MaP array; theophylline 2 mM where present
Method in brief: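 The apparent Kd is the median of filtered binding-curve fits, one per cluster, to green signal normalised to red-channel RNA signal and control-cluster median Fmax. The clusters were on Illumina sequencing chips, and stalled E. coli RNA polymerase had transcribed the designs on them. Titration used SNAP-549-labelled MS2 coat protein from 0.7 or 1.5 nM, doubling to 3 µM, without and then with constant ligand, in 100 mM Tris-HCl pH 7.5, 80 mM KCl, 4 mM MgCl2, BSA, DTT, yeast tRNA and Tween-20.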

[1] = designed as: ON switch for theophylline, no ligand
[2] = ligand present: theophylline, designed as: ON switch for theophylline
[3] = designed as: OFF switch for theophylline, no ligand
[4] = ligand present: theophylline, designed as: OFF switch for theophylline

UUAGAUAUGACAGAUACCAGCGUGUUAUAAAACAUGAGGAUCACCCAUGUAGUGAUCGAGCGCCCUUGGCAGCUGGUGUGUUUGG
apparent Kd [1]: 69.6 nM
apparent Kd [2]: 208 nM

GAGCUGAUGUAGAGCGAAUAUACGAGAGAUACCAGUACAGAAAUGUACCCUUGGCAGCUCAACUUUACAUGAGGAUCACCCAUGU
apparent Kd [3]: 13.8 nM
apparent Kd [4]: 15.3 nM

ACAUUAGUUGGCGAUACCAGCUAUAGGCCUUCUGGGCGACAUGAGGAUCACCCAUGUGAUGGCCCUUGGCAGCGCUGAUUGAUGU
apparent Kd [1]: 151 nM
apparent Kd [2]: 41.4 nM

CGAUCUUUCGAAAGAAGGAUCGAGUCUGAUACCAGAGACGAAAGUCUCCCUUGGCAGCAGUGCCAACAUGAGGAUCACCCAUGUA
apparent Kd [1]: 18.7 nM
apparent Kd [2]: 21.1 nM

ACAUGAGGAUCACCCAUGUCAAGGCACGAUACCAGCUGAUCCGGUGGCCCUUGGCAGCGUCACGUUUGGUCCCGCGGAUGACACG
apparent Kd [1]: 64.7 nM
apparent Kd [2]: 108 nM

AAUAAUCUAGGUGAUACCAGCUCAACAUGAGGAUCACCCAUGUACUCAUGUAGAGUUGAGAGCCCUUGGCAGCACCUAGAUAAUA
apparent Kd [1]: 553 nM
apparent Kd [2]: 74.9 nM

AUAUGAUCAUAGGAUACCAGAAAUGGUAUUCCUUUAUUUCUUACAUGAGGAUCACCCAUGUUCCCUUGGCAGCUUAUGAUCAUAU
apparent Kd [3]: 126 nM
apparent Kd [4]: 115 nM

GAUGAACUAUUUGAUACCAGACCACAUGAGGAUCACCCAUGUGAGUUUCGUCCUUAGCCGGUCCCUUGGCAGCAAAUAGUUUAUC
apparent Kd [3]: 16.9 nM
apparent Kd [4]: 52.5 nM

CGAACAAAACUAAAUAAACAACUGGGUGAUACCAGUACAUGUGCGUACCCUUGGCAGCAUCCGGCCACAUGAGGAUCACCCAUGU
apparent Kd [1]: 64.7 nM
apparent Kd [2]: 119 nM

AAUAACAUGAGGAUCACCCAUGUAAAAGAUACCAGAUGCAUGAUGAUCCCUUGGCAGCUUAAAACGCGAUUGAUUACAAUCGCGA
apparent Kd [1]: 33.3 nM
apparent Kd [2]: 107 nM

ACAUGAGGAUCACCCAUGUAGUGGCACGAUACCAGCUGAUCCCGUGGCCCUUGGCAGCGUCCGGUGUGGUGCGCCGGGUUGGAGC
apparent Kd [1]: 49.1 nM
apparent Kd [2]: 61.7 nM

GAGUUCCUGAGAGAUACCAGUGAGGCCACAUGAGGAUCACCCAUGUCCCUCACUCCGGCCCACCCUUGGCAGCUCGAAAGAUAUU
apparent Kd [3]: 10.9 nM
apparent Kd [4]: 68.1 nM

AUCGUACCUGAUGAUACCAGCAAGUGAUCAUAACAUGAGGAUCACCCAUGUAAUCAGUGAUGCCCUUGGCAGCAUAGUCGAUACA
apparent Kd [1]: 164 nM
apparent Kd [2]: 99.8 nM

UUUGAUAUGACAGAUACCAGCGUGUUGUUGAACAUGAGGAUCACCCAUGUAGUGAUCAAGCGCCCUUGGCAGCUGGUGUGUUAGG
apparent Kd [1]: 125 nM
apparent Kd [2]: 82.7 nM

UAACAUGAGGAUCACCCAUGUAUAGUCGAUACCAGCUCAAGGGAGAGCCCUUGGCAGCGACACUGGUAUCCAUGGGUGUGGAUAC
apparent Kd [1]: 82.3 nM
apparent Kd [2]: 81.3 nM

GUACAUGAGGAUCACCCAUGUGGUAGGGAUACCAGCCAGAAGAAAGGCCCUUGGCAGCUUGUAUUUAGUGUGGGUUUGUUUGUUC
apparent Kd [3]: 23.4 nM
apparent Kd [4]: 54.9 nM

GGGUAAGAUCCGGAUACCAGCGAACAUGAGGAUCACCCAUGUGAAAUAAGAUAGAAUAAACGCCCUUGGCAGCCGAAAUAGAGUU
apparent Kd [1]: 77.3 nM
apparent Kd [2]: 30.1 nM

UCGUGUGUUUCGGAUACCAGUGUGGUCGAUACAUGAGGAUCACCCAUGUUAGAGGAGGUACACCCUUGGCAGCCGGCUGUUGCGG
apparent Kd [1]: 108 nM
apparent Kd [2]: 51.1 nM

AGCGAGAUCCGUGAUACCAGCUACAUGAGGAUCACCCAUGUGAGCGCGAAAGUGCUGUGUAGCCCUUGGCAGCACAGUGGAUCUC
apparent Kd [3]: 10 nM
apparent Kd [4]: 43.2 nM

UCGUGUAUAUCGGAUACCAGUGAAAACGAUACAUGAGGAUCACCCAUGUGAGUUGAUGUACACCCUUGGCAGCUGUAUAUAUCUA
apparent Kd [1]: 19.3 nM

AGCGAUAUGCAUGAUACCAGCUACAUGAGGAUCACCCAUGUACGUCAGUAAUGACUGUGUAGCCCUUGGCAGCAUAGAGCAUGUA
apparent Kd [3]: 25.5 nM
apparent Kd [4]: 33 nM

AGCGAUAUGCAUGAUACCAGCUACAUGAGGAUCACCCAUGUGCGUCAGAAAUGACUGUGUAGCCCUUGGCAGCAUAGAGCAUGUA
apparent Kd [3]: 37.4 nM
apparent Kd [4]: 73.6 nM

GUAUGGAAACAUACUAGGGUAUCAUGAGAUACCAGUACAGAAAUGUACCCUUGGCAGCUCAAGCAUACAUGAGGAUCACCCAUGU
apparent Kd [3]: 16.4 nM
apparent Kd [4]: 27.1 nM

AGCAUGUUAGCAGAUACCAGACGUUUUAUGAUCCAUGUAACAUGAGGAUCACCCAUGUAAGUCCCUUGGCAGCUGAAAUAAUGCA
apparent Kd [1]: 155 nM
apparent Kd [2]: 301 nM

AUUCAUAAUUGGGUAAAUGGAUAGAGUGAUACCAGUCAUAUACAUGACCCUUGGCAGCACAAGGACAUGAGGAUCACCCAUGUCA
apparent Kd [1]: 24.2 nM
apparent Kd [2]: 16.3 nM

ACAUGAGGAUCACCCAUGUCACGGCACGAUACCAGCUGAUGCGGUGGCCCUUGGCAGCGUGACGUUUGGUCCCGCGGAUGACACG
apparent Kd [1]: 200 nM
apparent Kd [2]: 117 nM

UAUAUAUAUAUGGAUACCAGCAGAGAAAACGUUUAUCCUAACAUGAGGAUCACCCAUGUAUGCCCUUGGCAGCUGUGUAUAUAUA
apparent Kd [3]: 22.2 nM
apparent Kd [4]: 26.8 nM

CAGCACAUGAGGAUCACCCAUGUGAGGGAUACCAGCUCAGGCGUGGGCCCUUGGCAGCUCUCUGGCUGACGAAAGUCAGCCUGUG
apparent Kd [1]: 13.2 nM
apparent Kd [2]: 16.7 nM

ACUCUGUCGGGUGAUACCAGCCUCGGCACAUCUCGCGCCGAACAUGAGGAUCACCCAUGUGGCCCUUGGCAGCACAUGACAAAUC
apparent Kd [1]: 328 nM
apparent Kd [2]: 83.1 nM

ACCUCACUCUCUGAUACCAGCUAACAACAUGAGGAUCACCCAUGUCAGACUUGUAUUGAUAGCCCUUGGCAGCAGAGGUAACUGC
apparent Kd [3]: 16.2 nM
apparent Kd [4]: 31.3 nM

GGGUAUGAUCCGGAUACCAGCGAACAUGAGGAUCACCCAUGUGACCUAAGAUAGGCUAAACGCCCUUGGCAGCCGAGAUUGCGUU
apparent Kd [1]: 48.4 nM
apparent Kd [2]: 31.5 nM

UAUAUAUAUAGUGAUACCAGCAGAGAAAACGUUUAUCCUAACAUGAGGAUCACCCAUGUAUGCCCUUGGCAGCGUUAUAUAUAUA
apparent Kd [3]: 24 nM
apparent Kd [4]: 32.4 nM

AAACUGGGUGUAAAAUAAAUAAUCACUGAUACCAGACUAUGAGAUGUCCCUUGGCAGCAGAAACAUGAGGAUCACCCAUGUAAUA
apparent Kd [3]: 17.9 nM
apparent Kd [4]: 21.2 nM

UCACGUGGGAAUGAUACCAGCCACAUGAGGAUCACCCAUGUGCAUGGUGUGAGCUUCACGGGCCCUUGGCAGCAUUUCAAGUCGC
apparent Kd [3]: 48 nM
apparent Kd [4]: 69.5 nM

UGUUUGGUGCGCGAGUGUUGGAUAAUUGAUACCAGUGUAGAAGUGCGCCCUUGGCAGCGAAUCCUAACAUGAGGAUCACCCAUGU
apparent Kd [1]: 46.1 nM
apparent Kd [2]: 57.8 nM

UAUAUAUAUAGGGAUACCAGCAGAGAAAACGUUUAUCCUAACAUGAGGAUCACCCAUGUAUGCCCUUGGCAGCUUUAUAUAUAUA
apparent Kd [3]: 22.9 nM
apparent Kd [4]: 31.2 nM

ACGUCCGGAUUAAUCGUGGGCAUGGUCGAUACCAGUAUUUUAAUCUACCCUUGGCAGCGACAUGAGGAUCACCCAUGUGCGAUGA
apparent Kd [3]: 16.7 nM
apparent Kd [4]: 30.9 nM

AUAGUCUAGAGUGAUACCAGACUACAUGAGGAUCACCCAUGUAUCUUUUGGUUAUCAUGUGUCCCUUGGCAGCACGCAUGUAUAG
apparent Kd [3]: 10.1 nM
apparent Kd [4]: 24.5 nM

UUAGAUAUGACAGAUACCAGCGUGUUGUAGAACAUGAGGAUCACCCAUGUAGUGAUCAAGCGCCCUUGGCAGCUGGUAUGUUUGG
apparent Kd [1]: 170 nM
apparent Kd [2]: 221 nM

UUCUACAUGAGGAUCACCCAUGUGGGUGAUACCAGCACUUUUUGGUGCCCUUGGCAGCACAUGAGAAUACCGUACGAUCGGCGAU
apparent Kd [1]: 265 nM
apparent Kd [2]: 700 nM

UUAUUUAUAAUGGAUACCAGUGCUGUGGCCCGGCAUCCUGACAUGAGGAUCACCCAUGUGUACCCUUGGCAGCUGUUAUGGGUUU
apparent Kd [3]: 22.6 nM

CAUACUUUAGUAUGUUAUGUGGACAGUGAUACCAGAUACGAAAGUAUCCCUUGGCAGCACAACAUGAGGAUCACCCAUGUAUUUU
apparent Kd [1]: 23 nM
apparent Kd [2]: 13.6 nM

CAGAGCUACCGGGAUACCAGAAAUGGUAUUCCUUAAUUUCUUACAUGAGGAUCACCCAUGUUCCCUUGGCAGCUUGGUAGCUCUG
apparent Kd [3]: 86.4 nM
apparent Kd [4]: 385 nM

GAUCUGUCGGGUGAUACCAGCCUCGGCGCGUCUCGCGCUGAACAUGAGGAUCACCCAUGUGGCCCUUGGCAGCACAUGACAAAUC
apparent Kd [1]: 574 nM
apparent Kd [2]: 44.2 nM

AGUACUCGAACGGAUACCAGCCGGACAUGAGGAUCACCCAUGUCCUACCAUGUCUCGGUUGGCCCUUGGCAGCCGUUCGUGUACA
apparent Kd [1]: 83.4 nM
apparent Kd [2]: 234 nM

ACAUGAGGAUGGGAUACCAGAUACAUGAGGAUCACCCAUACAUGAGGAUCACCCAUGUCCGUCCCUUGGCAGCCCAACAUGAGGA
apparent Kd [3]: 169 nM
apparent Kd [4]: 506 nM

CGAAUACGAAUUGAUACCAGCAUGUUAACAUGAGGAUCACCCAUGUUAAGGAUAACAUAAUGCCCUUGGCAGCAACGUAAAUUCG
apparent Kd [1]: 19.4 nM
apparent Kd [2]: 13.4 nM

ACAUGAGGAUCACCCAUGUCUGCCACUGAUACCAGCGGAAGCCCACGCCCUUGGCAGCAGAACAUGAGGAUCACCCAUGUAGGCU
apparent Kd [1]: 232 nM
apparent Kd [2]: 198 nM

ACUAGUUGUGCAGAUACCAGACAUGAGGAUCACCCAUGUUUGGGAUCUUCGGAUCUUCCUGUCCCUUGGCAGCUGUACAUCUAGA
apparent Kd [3]: 85 nM
apparent Kd [4]: 22.5 nM

AACAAUGCACAUGAGGAUCACCCAUGUGAUACCAGCCGCAACAUAGGCCCUUGGCAGCAUGUGGGUAUAGAACGAUUUGGCUGAA
apparent Kd [3]: 45.9 nM
apparent Kd [4]: 78.3 nM

UUUUUUAUUAUGGCGUAUCGGAAAACCGAUACCAGUACAGAAAUGUACCCUUGGCAGCGGCGUUUUACAUGAGGAUCACCCAUGU
apparent Kd [3]: 13.9 nM
apparent Kd [4]: 20.1 nM

UGACAUUGCUCAGAUACCAGACAUGAGGAUCACCCAUGUACCAAGAAAACGUACAAUAAUGUCCCUUGGCAGCUGAGCAAUGUCU
apparent Kd [3]: 101 nM
apparent Kd [4]: 549 nM

AAAUAAAUAACUGAUACCAGUGUACUGACAUGAGGAUCACCCAUGUUGGGUUUUGUUGUACACCCUUGGCAGCAGAAAUAUAAAA
apparent Kd [3]: 35.3 nM
apparent Kd [4]: 73 nM
